Experimental data taken from ChEMBL document CHEMBL1153027, “Synthesis of quinolinyl and isoquinolinyl phenyl ketones as novel agonists for the cannabinoid CB2 receptor” (Bioorg Med Chem, 2009).

Legend:
[1] = molecular target: Cannabinoid receptor 1 (Rattus norvegicus) (UniProt P20272); experiment: Agonist activity at rat cerebellar membrane CB1 receptor at 10 uM by [35]GTPgammaS binding assay relative to basal level; type: functional
Procedure, shortened: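 Rat cerebellar membranes (CB1) used to screen for CB1 agonism and antagonism, per a previously described method. [35S]GTPγS binding with compounds at 10 µM. Results given as % basal; mean ± SEM of at least three duplicate experiments.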

[2] = molecular target: T1, Cannabinoid receptor 2 (Homo sapiens, UniProt P34972); experiment: Agonist activity at human CB2 receptor expressed in CHO cells by [35]GTPgammaS binding assay; type: functional, cell-based
T1 sequence (P34972 whole entry): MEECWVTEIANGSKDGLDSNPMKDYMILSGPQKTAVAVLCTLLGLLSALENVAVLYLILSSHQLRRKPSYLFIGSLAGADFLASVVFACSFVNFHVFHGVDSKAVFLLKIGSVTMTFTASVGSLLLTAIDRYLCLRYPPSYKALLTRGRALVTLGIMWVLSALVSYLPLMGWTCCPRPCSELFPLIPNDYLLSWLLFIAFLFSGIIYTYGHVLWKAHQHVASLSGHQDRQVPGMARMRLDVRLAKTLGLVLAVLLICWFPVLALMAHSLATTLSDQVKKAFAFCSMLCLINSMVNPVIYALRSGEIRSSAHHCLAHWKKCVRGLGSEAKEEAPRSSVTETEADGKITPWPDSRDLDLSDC
Procedure, shortened: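 hCB2 stably expressed in CHO cells; [35S]GTPγS binding stimulated by agonist, procedure of Savinainen et al. Full concentration–response curves were run only for compounds giving over 50% relative activity at 10 µM. EC50 and Emax were obtained by nonlinear regression fitted to a sigmoidal concentration–response equation.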

[3] = molecular target: T1, Cannabinoid receptor 2; experiment: Agonist activity at human CB2 receptor expressed in CHO cells at 10 uM by [35]GTPgammaS binding assay relative to HU210; type: functional, cell-based
Procedure, shortened: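 Human CB2 stably expressed in CHO cells; agonist-stimulated binding of the nonhydrolyzable GTP analogue [35S]GTPγS, run as described by Savinainen et al. Single test concentration 10 µM. Response expressed as percentage of the full CB1/CB2 agonist HU-210. Mean ± SEM of at least three experiments performed in duplicate.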

Cannabinoid receptor 1 (Rattus norvegicus), sequence (P20272 whole entry): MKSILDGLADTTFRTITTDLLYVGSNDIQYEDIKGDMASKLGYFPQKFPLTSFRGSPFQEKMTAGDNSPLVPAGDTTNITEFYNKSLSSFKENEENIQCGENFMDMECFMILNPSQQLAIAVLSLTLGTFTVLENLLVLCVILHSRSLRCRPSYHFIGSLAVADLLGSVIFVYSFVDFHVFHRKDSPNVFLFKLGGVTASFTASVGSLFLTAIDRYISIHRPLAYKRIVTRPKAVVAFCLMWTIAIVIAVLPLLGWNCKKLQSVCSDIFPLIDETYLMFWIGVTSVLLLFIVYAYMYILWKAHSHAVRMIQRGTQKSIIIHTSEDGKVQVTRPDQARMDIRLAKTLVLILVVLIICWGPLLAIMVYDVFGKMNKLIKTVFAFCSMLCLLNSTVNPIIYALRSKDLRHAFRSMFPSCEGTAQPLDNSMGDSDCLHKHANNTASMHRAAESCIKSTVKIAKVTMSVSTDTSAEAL

Row | SMILES | Activity [1] | EC50 [2] | Emax [3]
1 | O=C(c1ccc(Cl)cc1)c1nccc2ccccc12 | 101% | – | –
2 | CC(C)Oc1ccc(C(=O)c2ccc3ccccc3n2)cc1 | 102% | – | –
3 | O=C(c1cccc(C(F)(F)F)c1)c1nccc2ccccc12 | 106% | – | –
4 | O=C(c1cccc(F)c1)c1ccc2ccccc2n1 | 106% | – | –
5 | O=C(c1ccccc1)c1ccc2ccccc2n1 | 103% | 7940 nM | 52%
6 | O=C(c1ccc(Cl)cc1)c1ccc2ccccc2n1 | 101% | 3980 nM | 63%
7 | O=C(c1ccc(C(F)(F)F)cc1)c1ccc2ccccc2n1 | 105% | – | –
8 | O=C(c1ccccc1C(F)(F)F)c1nccc2ccccc12 | 112% | 501 nM | 72%
9 | O=C(c1ccc(C(F)(F)F)cc1)c1nccc2ccccc12 | 95% | 3160 nM | 57%
10 | O=C(c1cccc(F)c1)c1nccc2ccccc12 | 99% | – | –
11 | O=C(c1ccc(F)cc1)c1nccc2ccccc12 | 104% | – | –
12 | O=C(c1ccc(Cl)c(Cl)c1)c1nccc2ccccc12 | 111% | – | –
13 | COc1ccc(C(=O)c2nccc3ccccc23)cc1 | 85% | – | –
14 | CN(C)c1ccc(C(=O)c2nccc3ccccc23)cc1 | 99% | 2510 nM | 68%
15 | COc1cccc(C(=O)c2nccc3ccccc23)c1 | 112% | – | –
16 | COc1ccc(C(=O)c2ccc3ccccc3n2)cc1 | 108% | – | –
17 | CCOc1ccc(C(=O)c2ccc3ccccc3n2)cc1 | 100% | – | –
18 | CN(C)c1ccccc1C(=O)c1nccc2ccccc12 | 116% | 631 nM | 95%
19 | COc1cccc(C(=O)c2ccc3ccccc3n2)c1 | 102% | 2000 nM | 54%
20 | O=C(c1ccc2ccccc2n1)c1ccccc1C(F)(F)F | 102% | 2000 nM | 87%
21 | COc1ccccc1C(=O)c1ccc2ccccc2n1 | 106% | 2510 nM | 53%
22 | O=C(c1ccccc1)c1nccc2ccccc12 | 102% | – | –
23 | O=C(c1cc(C(F)(F)F)cc(C(F)(F)F)c1)c1ccc2ccccc2n1 | 108% | – | –
24 | CN(C)c1ccc(C(=O)c2ccc3ccccc3n2)cc1 | 101% | 6310 nM | 62%
25 | O=C(c1cccc(C(F)(F)F)c1)c1ccc2ccccc2n1 | 102% | 5010 nM | 42%
26 | O=C(c1ccc(F)cc1)c1ccc2ccccc2n1 | 99% | – | –
27 | O=C(c1ccc(Cl)c(Cl)c1)c1ccc2ccccc2n1 | 100% | – | –
28 | O=C(c1cc(C(F)(F)F)cc(C(F)(F)F)c1)c1nccc2ccccc12 | 101% | – | –
29 | CCCOc1ccc(C(=O)c2ccc3ccccc3n2)cc1 | 108% | – | –
30 | CN(C)c1ccccc1C(=O)c1ccc2ccccc2n1 | 101% | 794 nM | 91%
